The text below walks through data of ChEMBL document CHEMBL5126600, “Discovery of the First-in-Class G9a/GLP Covalent Inhibitors” (J Med Chem, 2022).

In assay [1] the target is T1, Histone-lysine N-methyltransferase EHMT2 (Homo sapiens, UniProt Q96KQ7).
T1 sequence (Q96KQ7 whole entry): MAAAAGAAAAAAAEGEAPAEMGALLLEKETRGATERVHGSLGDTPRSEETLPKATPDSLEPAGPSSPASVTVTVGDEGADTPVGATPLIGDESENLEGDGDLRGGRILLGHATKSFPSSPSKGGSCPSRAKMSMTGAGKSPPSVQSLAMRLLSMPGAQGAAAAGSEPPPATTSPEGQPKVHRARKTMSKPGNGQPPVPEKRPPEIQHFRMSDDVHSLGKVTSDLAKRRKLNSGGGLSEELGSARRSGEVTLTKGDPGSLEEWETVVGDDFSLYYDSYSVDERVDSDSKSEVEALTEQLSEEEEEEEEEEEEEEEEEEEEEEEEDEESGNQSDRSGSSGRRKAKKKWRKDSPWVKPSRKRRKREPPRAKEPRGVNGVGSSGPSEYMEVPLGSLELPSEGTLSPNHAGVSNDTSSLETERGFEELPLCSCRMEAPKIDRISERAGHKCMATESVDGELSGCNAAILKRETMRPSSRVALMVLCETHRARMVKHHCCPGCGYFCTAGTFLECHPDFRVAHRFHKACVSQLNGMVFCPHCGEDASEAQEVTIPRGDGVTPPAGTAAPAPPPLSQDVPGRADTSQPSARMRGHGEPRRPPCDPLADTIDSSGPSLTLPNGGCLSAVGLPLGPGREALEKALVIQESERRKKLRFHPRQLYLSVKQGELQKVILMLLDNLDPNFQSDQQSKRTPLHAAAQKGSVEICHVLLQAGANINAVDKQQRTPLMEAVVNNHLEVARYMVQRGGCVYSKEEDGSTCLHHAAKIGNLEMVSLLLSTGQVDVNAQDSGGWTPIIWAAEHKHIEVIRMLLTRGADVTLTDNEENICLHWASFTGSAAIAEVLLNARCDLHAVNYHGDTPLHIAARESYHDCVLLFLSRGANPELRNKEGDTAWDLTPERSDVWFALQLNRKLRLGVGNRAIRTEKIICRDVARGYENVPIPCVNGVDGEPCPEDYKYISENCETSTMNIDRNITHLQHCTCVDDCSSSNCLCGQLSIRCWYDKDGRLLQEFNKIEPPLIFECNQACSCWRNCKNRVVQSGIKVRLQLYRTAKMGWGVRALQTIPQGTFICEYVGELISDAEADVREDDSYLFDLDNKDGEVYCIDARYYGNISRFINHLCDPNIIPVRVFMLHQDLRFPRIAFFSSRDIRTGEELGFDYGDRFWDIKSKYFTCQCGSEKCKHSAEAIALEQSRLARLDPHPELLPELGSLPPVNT
In words: Binding affinity to human G9a (913 to 1193 residues) assessed as dissociation constant by isothermal titration calorimetry method. The method, boiled down:
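Initial 0.4 μL injection, then 13 injections of 500 μM compound from the syringe, stirred at 750 rpm. Experiment time about 50 min. Data fitted to a single binding site model. Mean ± SD of two independent measurements.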
On the technique in general: ITC needs no label: the signal is the heat of the interaction.

The target of assay [2] is Histone-lysine N-methyltransferase NSD3 (Homo sapiens) (UniProt Q9BZ95). In words: Inhibition of N-terminal GST tagged NSD3 (1021 to 1322 residues) (unknown origin) expressed in Escherichia coli at 1 uM using 3H-SAM as a substrate relative to control. In short, it runs like this: (§1)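 Contracted 3H-SAM methyl-transfer scintillation proximity assay against a panel of methyltransferases; compound tested at 1 μM in duplicate; inhibition expressed as percent of control enzyme activity.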

Assay [3] addresses Histone-lysine N-methyltransferase EZH2 (Homo sapiens) (UniProt Q15910). In words: Inhibition of N-terminal His-tagged EZH2 (2 to 746 residues) (unknown origin) expressed in baculovirus expression system at 1 uM using 3H-SAM as a substrate relative to control. The method, boiled down:
as §1

In assay [4] the target is PRMT5/MEP50 complex (Homo sapiens) (UniProt O14744+Q9BQA1). In words: Inhibition of recombinant human N-terminal Flag-tagged PRMT5 (2 to 637 residues)/N-terminal His-tagged MEP50 (2 to 342 residues) expressed in baculovirus expression system at 1 uM using 3H-SAM as a substrate relative to control. The method, boiled down: as §1
Assay [5] addresses Protein arginine N-methyltransferase 8 (Homo sapiens) (UniProt Q9NR22). In words: Inhibition of N/C-terminal His-tagged PRMT8 (61 to 394 residues) (unknown origin) expressed in Escherichia coli at 1 uM using 3H-SAM as a substrate relative to control. In short, it runs like this: as §1
Assay [6] deals with Protein arginine N-methyltransferase 6 (Homo sapiens) (UniProt Q96LA8). In words: Inhibition of N-terminal His-tagged full-length recombinant PRMT6 (2 to 375 residues) (unknown origin) expressed in baculovirus expression system at 1 uM using 3H-SAM as a substrate relative to control. In short, it runs like this: as §1
In the next assay the test system is MDA-MB-231. In words: Down regulation of H3K9 dimethylation in human MDA-MB-231 cells at 0.2 to 5 uM by Western blot analysis. Format: functional, cell-based. The following applies: dose 0.2-5 µM, time lower […], time upper 72.0 hrs, TDE = time-dependent effect. (In western blotting, separated proteins are transferred to a membrane and probed.)
In assay [7] the target is Histone-lysine N-methyltransferase, H3 lysine-79 specific (Homo sapiens) (UniProt Q8TEK3). In words: Inhibition of N-terminal GST-tagged human DOT1L (1 to 416 residues) expressed in Escherichia coli at 1 uM using 3H-SAM as a substrate relative to control. In short, it runs like this: as §1
In assay [8] the target is Histone-lysine N-methyltransferase SMYD3 (Homo sapiens) (UniProt Q9H7B4). In words: Inhibition of recombinant human C-terminal His-tagged SMYD3 (2 to 428 residues) expressed in Sf9 insect cells at 1 uM using 3H-SAM as a substrate relative to control. The method, boiled down: as §1
Assay [9] concerns the target Histone-arginine methyltransferase CARM1 (Homo sapiens) (UniProt Q86X55). In words: Inhibition of N-terminal GST-tagged PRMT4 (2 to 608 residues)(unknown origin) expressed in Escherichia coli at 1 uM using 3H-SAM as a substrate relative to control. In short, it runs like this: as §1
Assay [10] addresses Histone-lysine N-methyltransferase SETD7 (Homo sapiens) (UniProt Q8WTS6). In words: Inhibition of N-terminal and GST-tagged C-terminal His-tagged SET7/9 (2 to 366 residues) (unknown origin) expressed in Escherichia coli at 1 uM using 3H-SAM as a substrate relative to control. In short, it runs like this:
as §1

Assay [11] concerns the target Histone-lysine N-methyltransferase SUV39H2 (Homo sapiens) (UniProt Q9H5I1). In words: Inhibition of N-terminal fusion protein with C-terminal His-tagged SUV39H2 (46 to 410 residues) (unknown origin) expressed in Escherichia coli at 1 uM using 3H-SAM as a substrate relative to control. The method, boiled down: as §1
Assay [12] deals with Protein arginine N-methyltransferase 1 (Homo sapiens) (UniProt Q99873). In words: Inhibition of N-terminal GST tagged PRMT1 (2 to 371 residues) (unknown origin) expressed in Escherichia coli at 1 uM using 3H-SAM as a substrate relative to control. The method, boiled down:
as §1

Assay [13] concerns the target Histone-lysine N-methyltransferase NSD2 (Homo sapiens) (UniProt O96028). In words: Inhibition of NSD2 (2 to 1365 residues) (unknown origin) at 1 uM expressed in baculovirus expression system using 3H-SAM as a substrate relative to control. The method, boiled down: as §1

Chain of Histone-lysine N-methyltransferase SUV39H2 (Homo sapiens) (Q9H5I1 whole entry, the tested form may be a part): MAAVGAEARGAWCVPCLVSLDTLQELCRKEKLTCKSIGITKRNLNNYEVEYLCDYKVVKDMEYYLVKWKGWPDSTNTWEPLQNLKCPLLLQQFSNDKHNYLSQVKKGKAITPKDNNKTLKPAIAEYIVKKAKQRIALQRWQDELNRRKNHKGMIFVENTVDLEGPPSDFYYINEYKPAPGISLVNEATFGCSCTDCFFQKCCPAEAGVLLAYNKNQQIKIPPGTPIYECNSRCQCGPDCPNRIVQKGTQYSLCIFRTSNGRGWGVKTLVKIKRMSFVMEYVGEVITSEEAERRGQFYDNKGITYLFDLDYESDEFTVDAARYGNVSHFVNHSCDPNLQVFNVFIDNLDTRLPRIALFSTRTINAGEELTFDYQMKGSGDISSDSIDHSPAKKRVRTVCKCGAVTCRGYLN
Chain of Histone-lysine N-methyltransferase NSD2 (Homo sapiens) (O96028 whole entry, the tested form may be a part): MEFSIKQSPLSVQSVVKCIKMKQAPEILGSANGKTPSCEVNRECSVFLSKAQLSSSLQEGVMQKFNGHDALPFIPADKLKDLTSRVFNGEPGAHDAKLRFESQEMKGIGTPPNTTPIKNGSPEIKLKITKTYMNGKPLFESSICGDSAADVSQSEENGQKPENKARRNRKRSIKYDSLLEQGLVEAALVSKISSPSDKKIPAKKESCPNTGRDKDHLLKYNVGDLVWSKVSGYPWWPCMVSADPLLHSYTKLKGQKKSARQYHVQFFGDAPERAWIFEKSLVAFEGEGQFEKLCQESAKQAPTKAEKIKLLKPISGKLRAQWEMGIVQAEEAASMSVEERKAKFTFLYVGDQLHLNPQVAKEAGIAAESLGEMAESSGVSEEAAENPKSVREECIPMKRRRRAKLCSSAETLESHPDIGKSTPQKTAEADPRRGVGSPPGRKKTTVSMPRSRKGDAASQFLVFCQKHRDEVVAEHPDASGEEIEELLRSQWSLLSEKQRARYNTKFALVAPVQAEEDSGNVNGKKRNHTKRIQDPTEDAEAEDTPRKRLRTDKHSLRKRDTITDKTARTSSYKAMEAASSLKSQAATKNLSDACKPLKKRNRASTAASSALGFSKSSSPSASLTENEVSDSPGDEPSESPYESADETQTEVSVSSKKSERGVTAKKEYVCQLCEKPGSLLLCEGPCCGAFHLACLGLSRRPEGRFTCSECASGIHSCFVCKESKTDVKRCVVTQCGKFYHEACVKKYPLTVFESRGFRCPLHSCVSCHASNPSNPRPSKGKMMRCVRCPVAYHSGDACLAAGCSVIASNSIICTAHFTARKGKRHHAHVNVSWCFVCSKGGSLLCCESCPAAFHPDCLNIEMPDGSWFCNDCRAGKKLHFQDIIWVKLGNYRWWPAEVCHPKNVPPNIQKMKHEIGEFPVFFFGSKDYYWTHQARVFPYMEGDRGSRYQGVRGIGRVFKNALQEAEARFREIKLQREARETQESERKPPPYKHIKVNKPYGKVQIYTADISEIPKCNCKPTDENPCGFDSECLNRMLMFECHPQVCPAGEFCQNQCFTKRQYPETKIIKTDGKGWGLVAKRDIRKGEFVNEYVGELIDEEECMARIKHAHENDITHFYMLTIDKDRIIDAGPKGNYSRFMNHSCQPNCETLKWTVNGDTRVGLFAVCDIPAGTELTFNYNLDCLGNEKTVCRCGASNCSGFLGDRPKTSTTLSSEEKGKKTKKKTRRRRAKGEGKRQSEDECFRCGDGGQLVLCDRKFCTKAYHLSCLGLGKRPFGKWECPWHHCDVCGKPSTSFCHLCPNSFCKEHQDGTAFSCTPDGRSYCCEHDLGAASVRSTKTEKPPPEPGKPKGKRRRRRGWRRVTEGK
Chain of Histone-lysine N-methyltransferase, H3 lysine-79 specific (Homo sapiens) (Q8TEK3 whole entry, looked up, the tested form may be a part): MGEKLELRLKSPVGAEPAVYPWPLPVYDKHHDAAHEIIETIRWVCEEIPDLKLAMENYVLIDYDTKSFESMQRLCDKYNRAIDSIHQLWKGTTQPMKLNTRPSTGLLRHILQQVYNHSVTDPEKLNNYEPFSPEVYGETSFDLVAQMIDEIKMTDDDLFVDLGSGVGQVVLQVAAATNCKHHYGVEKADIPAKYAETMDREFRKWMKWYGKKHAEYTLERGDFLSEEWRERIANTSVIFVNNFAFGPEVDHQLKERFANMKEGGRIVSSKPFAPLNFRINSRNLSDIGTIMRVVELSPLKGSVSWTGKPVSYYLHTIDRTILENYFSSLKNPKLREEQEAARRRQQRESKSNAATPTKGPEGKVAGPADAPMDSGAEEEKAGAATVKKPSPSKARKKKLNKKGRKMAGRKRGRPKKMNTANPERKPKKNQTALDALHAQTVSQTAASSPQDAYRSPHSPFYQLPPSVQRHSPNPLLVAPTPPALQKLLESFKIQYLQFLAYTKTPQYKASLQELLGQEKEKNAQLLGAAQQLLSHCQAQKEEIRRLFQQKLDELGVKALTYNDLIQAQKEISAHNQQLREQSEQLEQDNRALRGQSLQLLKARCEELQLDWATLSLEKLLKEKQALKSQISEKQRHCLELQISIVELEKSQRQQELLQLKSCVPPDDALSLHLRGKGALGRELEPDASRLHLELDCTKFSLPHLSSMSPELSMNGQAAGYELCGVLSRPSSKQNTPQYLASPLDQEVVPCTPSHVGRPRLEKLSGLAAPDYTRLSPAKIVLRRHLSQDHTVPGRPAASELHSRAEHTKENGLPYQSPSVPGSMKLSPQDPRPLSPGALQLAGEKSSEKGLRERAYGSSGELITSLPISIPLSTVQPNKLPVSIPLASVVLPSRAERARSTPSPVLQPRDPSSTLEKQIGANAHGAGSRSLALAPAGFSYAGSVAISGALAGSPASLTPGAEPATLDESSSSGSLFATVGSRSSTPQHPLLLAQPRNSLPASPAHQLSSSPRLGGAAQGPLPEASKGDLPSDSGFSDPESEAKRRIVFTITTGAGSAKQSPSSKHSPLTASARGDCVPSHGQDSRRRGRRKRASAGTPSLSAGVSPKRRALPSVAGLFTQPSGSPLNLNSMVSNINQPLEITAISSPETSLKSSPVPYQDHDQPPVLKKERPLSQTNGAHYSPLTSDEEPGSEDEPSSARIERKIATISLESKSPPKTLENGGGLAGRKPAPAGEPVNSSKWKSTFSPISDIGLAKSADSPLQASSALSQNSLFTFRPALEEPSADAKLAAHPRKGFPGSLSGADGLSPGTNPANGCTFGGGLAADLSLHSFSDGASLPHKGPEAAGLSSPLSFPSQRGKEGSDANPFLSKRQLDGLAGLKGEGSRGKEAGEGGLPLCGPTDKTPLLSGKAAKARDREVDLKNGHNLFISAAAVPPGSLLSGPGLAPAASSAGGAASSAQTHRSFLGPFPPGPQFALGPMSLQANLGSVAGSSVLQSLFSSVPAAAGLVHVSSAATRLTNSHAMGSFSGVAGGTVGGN
Chain of Histone-arginine methyltransferase CARM1 (Homo sapiens) (Q86X55 whole entry, the tested form may be a part): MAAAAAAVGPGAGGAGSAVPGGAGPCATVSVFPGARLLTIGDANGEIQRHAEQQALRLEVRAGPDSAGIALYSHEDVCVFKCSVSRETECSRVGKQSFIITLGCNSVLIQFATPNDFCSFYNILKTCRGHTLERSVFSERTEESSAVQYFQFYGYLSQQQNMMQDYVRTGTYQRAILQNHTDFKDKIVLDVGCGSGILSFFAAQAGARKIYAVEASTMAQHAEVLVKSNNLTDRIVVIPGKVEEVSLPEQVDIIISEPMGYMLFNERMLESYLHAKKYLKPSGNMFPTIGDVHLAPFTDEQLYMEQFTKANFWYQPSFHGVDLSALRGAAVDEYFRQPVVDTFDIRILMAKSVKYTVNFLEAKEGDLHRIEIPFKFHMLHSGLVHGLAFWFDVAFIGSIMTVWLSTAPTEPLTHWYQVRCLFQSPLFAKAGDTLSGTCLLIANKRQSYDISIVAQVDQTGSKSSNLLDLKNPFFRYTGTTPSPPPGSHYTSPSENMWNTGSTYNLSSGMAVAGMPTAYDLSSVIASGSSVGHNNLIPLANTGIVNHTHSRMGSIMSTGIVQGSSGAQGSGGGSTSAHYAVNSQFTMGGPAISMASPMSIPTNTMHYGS
Chain of Protein arginine N-methyltransferase 6 (Homo sapiens) (Q96LA8 whole entry, looked up, the tested form may be a part): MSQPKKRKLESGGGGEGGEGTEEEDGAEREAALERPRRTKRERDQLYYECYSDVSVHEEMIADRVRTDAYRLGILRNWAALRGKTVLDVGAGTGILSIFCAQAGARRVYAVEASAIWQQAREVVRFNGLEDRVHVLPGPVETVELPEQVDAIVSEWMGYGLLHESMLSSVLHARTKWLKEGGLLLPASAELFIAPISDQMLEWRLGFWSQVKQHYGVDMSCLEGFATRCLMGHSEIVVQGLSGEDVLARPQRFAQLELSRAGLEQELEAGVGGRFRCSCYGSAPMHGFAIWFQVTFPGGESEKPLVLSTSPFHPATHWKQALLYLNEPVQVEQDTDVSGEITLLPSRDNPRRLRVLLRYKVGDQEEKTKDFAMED
Chain of Histone-lysine N-methyltransferase SMYD3 (Homo sapiens) (Q9H7B4 whole entry, the tested form may be a part): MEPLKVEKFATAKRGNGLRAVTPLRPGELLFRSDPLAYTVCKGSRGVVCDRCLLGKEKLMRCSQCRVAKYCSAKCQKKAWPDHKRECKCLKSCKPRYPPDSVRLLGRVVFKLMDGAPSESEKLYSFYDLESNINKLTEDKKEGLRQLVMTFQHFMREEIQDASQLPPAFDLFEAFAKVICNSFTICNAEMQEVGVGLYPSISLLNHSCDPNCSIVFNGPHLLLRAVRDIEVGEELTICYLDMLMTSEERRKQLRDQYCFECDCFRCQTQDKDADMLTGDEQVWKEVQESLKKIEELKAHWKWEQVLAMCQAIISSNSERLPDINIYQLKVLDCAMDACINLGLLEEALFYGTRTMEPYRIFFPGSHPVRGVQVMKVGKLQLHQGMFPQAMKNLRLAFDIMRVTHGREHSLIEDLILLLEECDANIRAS

Consider `C=CC(=O)Nc1cc(NC2CCN(C(C)C)CC2)c2cc(OC)c(OCCCN3CCCC3)cc2n1`, for which the equilibrium dissociation constant (Kd) in [1] was found to be 0.044 µM. Besides, the inhibition in assay [2], in [3], in assay [4], in assay [5], in assay [6] and in assay [7] was < 50% throughout. The inhibition in [8], in assay [9], in assay [10], in assay [11], in [12] and in assay [13] was < 50% throughout. Also, the Activity result in the assay on MDA-MB-231 is “Tde”.

One may read the Kd as the equilibrium constant for the complex coming apart. In general, inhibition refers to the drop in the measured response relative to a control, in per cent.
